Data as given in PubChem BioAssay.
Inconclusive results are not listed.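 How the source made its calls, unless noted: active means viability increase at or above a cutoff of the median across tested compounds plus 3 SD (cut at about 8.5% in these data, passing the limit was not always enough); inconclusive means some gains above the cutoff, reason not given; inactive means the rest.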

Experiments:
[1] = S. cerevisiae growth inhibition in permissive medium (OD615), pilot counter-assay for S. cerevisiae lifespan shortening project, permissive growth control (AID 705;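 active means growth inhibition above 25% in both replicates, a cutoff set 3 SD above the mean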); conditions: OD615, 24 h, at 10 µM, hits give high values
Procedure, shortened: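 Test system: Saccharomyces cerevisiae strain carrying genetically modified DeaD replicative-lifespan system; buffer or medium: SC raffinose/galactose permissive medium; dosing: one dose 10 µM, DMSO 0.25% final; times: 24 h exposure, 30 °C; measured by: OD at 615 nm; read-out basis: growth inhibition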

[2] = S. cerevisiae growth inhibition in restrictive medium, OD615, pilot screen, restrictive growth control, yeast lifespan reduction project (AID 706;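 active means growth inhibition above a set limit, 3 SD over mean compound inhibition, in both replicates, cut at about 43% in these data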;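 further: modified DeaD lifespan yeast strain shifted to restrictive glucose medium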); conditions: OD615, 48 h, at 10 µM, hits give high values
Procedure, shortened: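 material = engineered S. cerevisiae DeaD strain | buffer or medium = glucose-based CSMM-D restrictive medium | dosing = one concentration, 10 µM final, 0.25% DMSO | schedule = 4 h pre-growth plus 48 h compound exposure, 30 °C | detection = OD615 absorbance reading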

[3] = doxorubicin toxicity protection in MRP-1 cells – H69AR cells, CellTiter-Glo, duplicate, MRP-1 activator project, pilot screen (AID 807); conditions: H69AR viability with doxorubicin, CellTiter-Glo luminescence; at 10 µM; hits give high values;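 further: compound pretreatment 18-22 h then 72 h combined with doxorubicin; 0% = doxorubicin alone and 100% = vehicle without doxorubicin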
[4] = viability of HCT116 without oncogenic beta-catenin – human colon tumor cells, pilot screen (AID 823;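 active means cell viability at or below a set limit in both duplicate runs, the limit being the all-compound median minus 4 SD, cut at about 23% in these data, passing the limit was not always enough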;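 further: 0% = wells killed by 20 µM Hyamine and 100% = untreated DMSO cell wells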); conditions: HCT116 beta-catenin knockout viability, CellTiter-Glo, 60 h; at 10 µM; hits give low values
[5] = viability of PTEN-null HCT116 cells – cell-based, HCT116 clonal line, CellTiter-Glo, pilot screen (AID 824;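 active means viability at or below 27.92% in each of two runs, the all-compound median minus 4 SD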;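 further: 0% = 20 µM Hyamine control and 100% = vehicle cell control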); conditions: HCT116 PTEN-deleted viability, 60 h, at 10 µM, hits give low values
[6] = RAM pathway blockade in budding yeast – dse1pr::URA3 reporter, 5-FOA selection, pilot screen (AID 869;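 active means inhibition over a set limit, the all-compound mean plus 3 SD, in both replicate runs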;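 further: 0% = DMSO wells with no growth and 100% = 10 µM 1-NA-PP1 with full growth; RAM network block rescues cells from 5-FOA so hits raise OD615 growth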); conditions: S. cerevisiae dse1pr::URA3 5-FOA growth, OD615, 2 d; at 10 µM; hits give high values; strain carries analog-sensitive mutant Cbk1 kinase
[7] = RAM signaling pathway blockade in yeast – S. cerevisiae, Pdr1DBD-CYC8 efflux-inhibited sensitized strain, primary screen (AID 1298;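 active means RAM network inhibition above 8.4% in each of two replicates, 3 SD over the compound average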;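 further: 0% = DMSO untreated cells without growth and 100% = 10 µM 1-NA-PP1 full growth; higher means more yeast growth rescued from 5-FOA killing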); conditions: S. cerevisiae cbk1-as DSE1-URA3 strain, 5-FOA growth OD615, 2 d; at 50 µM; hits give high values

CC(=N)C1=C(O)CC(C)(C)CC1=O
inactive: growth inhibition [1] -7.31% | growth inhibition [2] -1.06% | viability increase [3] 0.77% | viability [4] 94.9% | viability [5] 105% | inhibition [6] 1.49% | RAM network inhibition [7] 2.39%

CN(CP(=O)(O)C(O)c1ccccc1)S(C)(=O)=O (stereo not drawn)
inactive: growth inhibition [1] -4.82% | growth inhibition [2] -6.66% | viability increase [3] 0.16% | viability [4] 94.2% | viability [5] 93.4% | inhibition [6] 1.1% | RAM network inhibition [7] 1.86%

O=C1N=C(N2CCOCC2)SC1=C1CCCCC1
inactive: growth inhibition [1] -8.5% | growth inhibition [2] -2.34% | viability increase [3] -2.09% | viability [4] 98% | viability [5] 97.1% | inhibition [6] 1.17% | RAM network inhibition [7] 1.84%

COc1cc(C2C(C(=O)Nc3ccc(F)cc3)=C(C)Nc3nc(CCCO)nn32)cc(OC)c1OC (stereo not drawn)
inactive: growth inhibition [1] -2.56% | growth inhibition [2] -11.4% | viability increase [3] -1.09% | viability [4] 105% | viability [5] 92.7% | inhibition [6] 2.58% | RAM network inhibition [7] 1.42%

Cc1nc(CC(=O)c2c(C)cc(O)cc2O)cs1
inactive: growth inhibition [1] -12.2% | growth inhibition [2] 1.06% | viability increase [3] 2.92% | viability [4] 90.5% | viability [5] 95.9% | inhibition [6] -0.335% | RAM network inhibition [7] 1.48%

CCCNC(=O)CS(=O)Cc1nc(-c2cccc(OC)c2)oc1C (stereo not drawn)
inactive: growth inhibition [1] -6.84% | growth inhibition [2] -0.045% | viability increase [3] -2.3% | viability [4] 96.6% | viability [5] 95.2% | inhibition [6] 1.2% | RAM network inhibition [7] -0.38%

COc1ccc(-c2[nH]c(-c3ccc(F)cc3)nc2SCC(=O)NCc2ccco2)cc1OC
inactive: growth inhibition [1] -4.83% | growth inhibition [2] 12.4% | viability increase [3] -2.49% | viability [4] 96.9% | viability [5] 92.9% | inhibition [6] 0.93% | RAM network inhibition [7] 4.24%

Cc1cc(=O)[nH]c(SCC(=O)NCCOc2ccccc2)n1
inactive: growth inhibition [1] -2.17% | growth inhibition [2] -1.72% | viability increase [3] -0.09% | viability [4] 102% | viability [5] 98.8% | inhibition [6] 1.02% | RAM network inhibition [7] 1.13%

COc1ccccc1OCC(=O)N(Cc1nc(-c2ccc(Cl)cc2)no1)C(C)C
inactive: growth inhibition [1] -16.3% | growth inhibition [2] -10.6% | viability increase [3] 2.37% | viability [4] 84.7% | viability [5] 82.5% | inhibition [6] 1.4% | RAM network inhibition [7] 6.52%

CCOC(=O)N1CCN(c2nc(C)cc(C(F)(F)F)n2)CC1
inactive: growth inhibition [1] 1.86% | growth inhibition [2] -23.3% | viability increase [3] 2.84% | viability [4] 102% | viability [5] 96.5% | inhibition [6] 2.92% | RAM network inhibition [7] 2.23%

CCCOC(=O)CC1C(=O)NCCN1Cc1ccccc1C (stereo not drawn)
inactive: growth inhibition [1] -20.8% | growth inhibition [2] -0.97% | viability increase [3] -0.62% | viability [4] 98.8% | viability [5] 94.2% | inhibition [6] 1.71% | RAM network inhibition [7] 7.95%

CC1CCN(C(C(=O)Nc2ccc3c(c2)OCO3)c2ccccc2)CC1 (stereo not drawn)
inactive: growth inhibition [1] 3.37% | growth inhibition [2] 10.4% | viability increase [3] -2.94% | viability [4] 83.8% | viability [5] 78.7% | inhibition [6] 2.49% | RAM network inhibition [7] 4.49%

C=CCOc1ccc(/C=C/C(C)=N\O)cc1
inactive: growth inhibition [1] 3.48% | growth inhibition [2] 7.77% | viability increase [3] -3.27% | viability [4] 93.2% | viability [5] 96.3% | inhibition [6] 1.11% | RAM network inhibition [7] 9.15%

Cc1ccc(Oc2ccccc2)c(NC=O)c1
inactive: growth inhibition [1] -2.02% | growth inhibition [2] 11.4% | viability increase [3] -3.07% | viability [4] 96.2% | viability [5] 90.4% | inhibition [6] -0.085% | RAM network inhibition [7] 1.17%

Cc1cccc(Cn2c(SCCN3CCOCC3)nc3c2c(=O)n(C)c(=O)n3C)c1
inactive: growth inhibition [1] 1.68% | growth inhibition [2] 1.63% | viability increase [3] -2.36% | viability [4] 103% | viability [5] 91% | inhibition [6] 0.9% | RAM network inhibition [7] 5.93%

COCCNC(=O)Cn1ncc2ccsc2c1=O
inactive: growth inhibition [1] -1.34% | growth inhibition [2] 5.16% | viability increase [3] 0.35% | viability [4] 107% | viability [5] 100% | inhibition [6] 2.33% | RAM network inhibition [7] 4.98%

Cc1ccn2cc(-c3ccc(S(=O)(=O)N4CCOCC4)cc3)nc2c1
inactive: growth inhibition [1] -2.96% | growth inhibition [2] 6.53% | viability increase [3] 2.12% | viability [4] 106% | viability [5] 102% | inhibition [6] 1.6% | RAM network inhibition [7] 1.79%

N#Cc1nc(-c2ccc(F)cc2)oc1NCc1ccccc1
inactive: growth inhibition [1] -11.9% | growth inhibition [2] 2.85% | viability increase [3] 0.89% | viability [4] 105% | viability [5] 95.7% | inhibition [6] 1.36% | RAM network inhibition [7] 1.07%

COc1ccc2c(c1)OC1(C)CC2C(C(=O)c2ccccc2OC)C(=O)N1 (stereo not drawn)
inactive: growth inhibition [1] -18.1% | growth inhibition [2] -9.23% | viability increase [3] -4.56% | viability [4] 80.4% | viability [5] 67% | inhibition [6] -0.025% | RAM network inhibition [7] 1.48%

CCN(CC)S(=O)(=O)c1ccc(Cl)c(C(=O)Nc2nnc(C)s2)c1
inactive: growth inhibition [1] -6.93% | growth inhibition [2] 1.45% | viability increase [3] 0.43% | viability [4] 93.1% | viability [5] 95.7% | inhibition [6] -0.08% | RAM network inhibition [7] 4.33%

CCSc1nnc(Cc2cc(=O)[nH]c(=O)[nH]2)n1-c1ccc(F)cc1
inactive: growth inhibition [1] -5.83% | growth inhibition [2] -10.5% | viability increase [3] 0.38% | viability [4] 104% | viability [5] 100% | inhibition [6] 0.9% | RAM network inhibition [7] 1.04%

Cc1cc(N2CCN(C3CCCCC3)CC2)nc2cccc(O)c12
inactive: growth inhibition [1] -7.5% | growth inhibition [2] -31.3% | viability increase [3] -4% | viability [4] 61% | viability [5] 62.8% | inhibition [6] 2.71% | RAM network inhibition [7] 4.45%

CCOC(=O)c1ccc2[nH]c(C)cc(=O)c2c1
inactive: growth inhibition [1] -1.86% | growth inhibition [2] 1.21% | viability increase [3] -0.4% | viability [4] 98% | viability [5] 98% | inhibition [6] 1.35% | RAM network inhibition [7] 9.46%

O=C(CSc1nc2c(c(=O)n1-c1ccc(F)cc1)SCC2)NCc1ccco1
inactive: growth inhibition [1] 8.53% | growth inhibition [2] 14.1% | viability increase [3] -2.1% | viability [4] 102% | viability [5] 103% | inhibition [6] 1.21% | RAM network inhibition [7] 7.3%
